Measurements from ChEMBL document CHEMBL1156778, “Synthesis and structure-activity studies of biphenyl analogues of the tuberculosis drug (6S)-2-nitro-6-{[4-(trifluoromethoxy)benzyl]oxy}-6,7-dihydro-5H-imidazo[2,1-b][1,3]oxazine (PA-824)” (J Med Chem, 2010).
In brackets after ≈: the same amount, converted by molar mass.

What was measured:
[1] = system: Mycobacterium tuberculosis; assay: Antitubercular activity against Mycobacterium tuberculosis H37Rv in aerobic condition after 7 days by microplate alamar blue assay; format: functional; conditions: 168 h
How it was run: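 M. tuberculosis H37Rv, replicating culture; 8-day microplate assay with Alamar blue added on day 7 to read growth. […] Mean of at least two independent determinations ± SD.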

[2] = system: Mycobacterium tuberculosis; assay: Antitubercular activity against Mycobacterium tuberculosis H37Rv in anaerobic condition after 7 days by low oxygen recovery assay; format: functional; conditions: 168 h
Vero = assay: Cytotoxicity against african green monkey Vero cells after 72 hrs by MTS assay; format: cell-based; conditions: Chlorocebus sabaeus
How it was run: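 VERO cells (CCL-81), 72 h exposure, tetrazolium dye read-out.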

Compound: O=[N+]([O-])c1cn2c(n1)OC[C@@H](OCc1cccc(-c3cccc(OC(F)(F)F)c3)c1)C2
- MIC [1]: 0.4 µM (≈ 0.174 µg/mL)
- MIC [2]: 3.5 µM (≈ 1.52 µg/mL)
- IC50 (Vero): > 125 µM

Compound: O=[N+]([O-])c1cn2c(n1)OC[C@@H](OCc1cccc(-c3cccc(C(F)(F)F)c3)c1)C2
- MIC [1]: 0.34 µM (≈ 0.143 µg/mL)
- MIC [2]: 2.9 µM (≈ 1.22 µg/mL)
- IC50 (Vero): > 125 µM

Compound: CSc1cccc(-c2cccc(CO[C@@H]3COc4nc([N+](=O)[O-])cn4C3)c2)c1
- MIC [1]: 0.07 µM (≈ 0.0278 µg/mL)
- MIC [2]: 1.4 µM (≈ 0.556 µg/mL)
- IC50 (Vero): > 125 µM

Compound: Cc1cccc(C)c1-c1ccc(CO[C@@H]2COc3nc([N+](=O)[O-])cn3C2)cc1
- MIC [1]: 0.39 µM (≈ 0.148 µg/mL)
- MIC [2]: 0.93 µM (≈ 0.353 µg/mL)
- IC50 (Vero): > 125 µM

Compound: O=[N+]([O-])c1cn2c(n1)OC[C@@H](OCc1ccc(-c3ccc(CO)cc3)cc1)C2
- MIC [1]: 0.54 µM (≈ 0.206 µg/mL)
- MIC [2]: 3.7 µM (≈ 1.41 µg/mL)
- IC50 (Vero): > 125 µM

Compound: O=[N+]([O-])c1cn2c(n1)OC[C@@H](OCc1cccc(-c3ccc(OCCCO)cc3)c1)C2
- MIC [1]: 0.36 µM (≈ 0.153 µg/mL)
- MIC [2]: 1.5 µM (≈ 0.638 µg/mL)
- IC50 (Vero): > 125 µM

Compound: CSc1cccc(-c2ccccc2CO[C@@H]2COc3nc([N+](=O)[O-])cn3C2)c1
- MIC [1]: 0.81 µM (≈ 0.322 µg/mL)
- MIC [2]: 3.2 µM (≈ 1.27 µg/mL)
- IC50 (Vero): > 125 µM

Compound: COc1cc(-c2ccc(CO[C@@H]3COc4nc([N+](=O)[O-])cn4C3)cc2)ccc1F
- MIC [1]: 0.045 µM (≈ 0.018 µg/mL)
- MIC [2]: 1.5 µM (≈ 0.599 µg/mL)
- IC50 (Vero): > 125 µM

Compound: O=[N+]([O-])c1cn2c(n1)OC[C@@H](OCc1ccc(-c3cccc(C(F)(F)F)c3)cc1)C2
- MIC [1]: 0.067 µM (≈ 0.0281 µg/mL)
- MIC [2]: 1.3 µM (≈ 0.545 µg/mL)
- IC50 (Vero): > 125 µM

Compound: CSc1ccccc1-c1ccc(CO[C@@H]2COc3nc([N+](=O)[O-])cn3C2)cc1
- MIC [1]: 0.087 µM (≈ 0.0346 µg/mL)
- MIC [2]: 1.4 µM (≈ 0.556 µg/mL)
- IC50 (Vero): > 125 µM

Compound: CC(C)c1cccc(-c2ccc(CO[C@@H]3COc4nc([N+](=O)[O-])cn4C3)cc2)c1
- MIC [1]: 0.14 µM (≈ 0.0551 µg/mL)
- MIC [2]: 4.2 µM (≈ 1.65 µg/mL)
- IC50 (Vero): > 125 µM

Compound: O=[N+]([O-])c1cn2c(n1)OC[C@@H](OCc1ccc(-c3cccc(O)c3)cc1)C2
- MIC [1]: 0.14 µM (≈ 0.0514 µg/mL)
- MIC [2]: 3.1 µM (≈ 1.14 µg/mL)
- IC50 (Vero): > 125 µM

Compound: O=[N+]([O-])c1cn2c(n1)OC[C@@H](OCc1ccc(-c3cccc(OC(F)(F)F)c3)cc1)C2
- MIC [1]: 0.077 µM (≈ 0.0335 µg/mL)
- MIC [2]: 1.4 µM (≈ 0.61 µg/mL)
- IC50 (Vero): > 125 µM

Compound: O=[N+]([O-])c1cn2c(n1)OC[C@@H](OCc1ccc(-c3ccc(OCCCO)cc3)cc1)C2
- MIC [1]: 0.6 µM (≈ 0.255 µg/mL)
- MIC [2]: 2.2 µM (≈ 0.936 µg/mL)
- IC50 (Vero): > 125 µM

Compound: O=[N+]([O-])c1cn2c(n1)OC[C@@H](OCc1ccc(-c3ccc(OC(F)(F)F)c([N+](=O)[O-])c3)cc1)C2
- MIC [1]: 0.045 µM (≈ 0.0216 µg/mL)
- MIC [2]: 1.6 µM (≈ 0.769 µg/mL)
- IC50 (Vero): > 125 µM

Compound: O=[N+]([O-])c1cn2c(n1)OC[C@@H](OCc1ccc(-c3ccccc3C(F)(F)F)cc1)C2
- MIC [1]: 0.077 µM (≈ 0.0323 µg/mL)
- MIC [2]: 1.6 µM (≈ 0.671 µg/mL)
- IC50 (Vero): > 125 µM

Compound: COc1cccc(OC)c1-c1ccc(CO[C@@H]2COc3nc([N+](=O)[O-])cn3C2)cc1
- MIC [1]: 0.31 µM (≈ 0.128 µg/mL)
- MIC [2]: 1 µM (≈ 0.411 µg/mL)
- IC50 (Vero): > 125 µM

Compound: CSc1cccc(-c2ccc(CO[C@@H]3COc4nc([N+](=O)[O-])cn4C3)cc2)c1
- MIC [1]: 0.077 µM (≈ 0.0306 µg/mL)
- MIC [2]: 0.95 µM (≈ 0.378 µg/mL)
- IC50 (Vero): > 125 µM

Compound: O=[N+]([O-])c1cn2c(n1)OC[C@@H](OCc1cccc(-c3ccccc3)c1)C2
- MIC [1]: 0.095 µM (≈ 0.0334 µg/mL)
- MIC [2]: 2.1 µM (≈ 0.738 µg/mL)
- IC50 (Vero): > 125 µM

Compound: COc1cc(OC)cc(-c2ccc(CO[C@@H]3COc4nc([N+](=O)[O-])cn4C3)cc2)c1
- MIC [1]: 0.28 µM (≈ 0.115 µg/mL)
- MIC [2]: 0.79 µM (≈ 0.325 µg/mL)
- IC50 (Vero): > 125 µM

Compound: O=[N+]([O-])c1cn2c(n1)OC[C@@H](OCc1cccc(-c3ccccc3OC(F)(F)F)c1)C2
- MIC [1]: 0.46 µM (≈ 0.2 µg/mL)
- MIC [2]: 3.3 µM (≈ 1.44 µg/mL)
- IC50 (Vero): > 125 µM

Compound: O=[N+]([O-])c1cn2c(n1)OC[C@@H](OCc1cccc(-c3cccc(O)c3)c1)C2
- MIC [1]: 0.3 µM (≈ 0.11 µg/mL)
- MIC [2]: 3.7 µM (≈ 1.36 µg/mL)
- IC50 (Vero): > 125 µM

Compound: Cc1cc(-c2ccc(CO[C@@H]3COc4nc([N+](=O)[O-])cn4C3)cc2)cc(C)c1O
- MIC [1]: 0.3 µM (≈ 0.119 µg/mL)
- MIC [2]: 1.5 µM (≈ 0.593 µg/mL)
- IC50 (Vero): > 125 µM

Compound: O=[N+]([O-])c1cn2c(n1)OC[C@@H](OCc1cccc(-c3ccc(F)cc3)c1)C2
- MIC [1]: 0.077 µM (≈ 0.0284 µg/mL)
- MIC [2]: 3.8 µM (≈ 1.4 µg/mL)
- IC50 (Vero): > 125 µM

Compound: O=[N+]([O-])c1cn2c(n1)OC[C@@H](OCc1ccccc1-c1cccc(F)c1)C2
- MIC [1]: 0.62 µM (≈ 0.229 µg/mL)
- MIC [2]: 3 µM (≈ 1.11 µg/mL)
- IC50 (Vero): > 125 µM

Compound: O=[N+]([O-])c1cn2c(n1)OC[C@@H](OCc1ccc(-c3ccc(C(F)(F)F)c(Cl)c3)cc1)C2
- MIC [1]: 0.06 µM (≈ 0.0272 µg/mL)
- MIC [2]: 0.97 µM (≈ 0.44 µg/mL)
- IC50 (Vero): > 125 µM

Compound: O=[N+]([O-])c1cccc(-c2ccc(CO[C@@H]3COc4nc([N+](=O)[O-])cn4C3)cc2)c1
- MIC [1]: 0.13 µM (≈ 0.0515 µg/mL)
- MIC [2]: 0.76 µM (≈ 0.301 µg/mL)
- IC50 (Vero): > 125 µM

Compound: CC(C)Oc1ccc(-c2ccc(CO[C@@H]3COc4nc([N+](=O)[O-])cn4C3)cc2)cc1
- MIC [1]: 0.25 µM (≈ 0.102 µg/mL)
- MIC [2]: 3.8 µM (≈ 1.56 µg/mL)
- IC50 (Vero): > 125 µM

Compound: COc1cccc(-c2ccc(CO[C@@H]3COc4nc([N+](=O)[O-])cn4C3)cc2)c1
- MIC [1]: 0.27 µM (≈ 0.103 µg/mL)
- MIC [2]: 1.9 µM (≈ 0.725 µg/mL)
- IC50 (Vero): > 125 µM

Compound: O=[N+]([O-])c1cn2c(n1)OC[C@@H](OCc1ccc(-c3cccc(OCCCO)c3)cc1)C2
- MIC [1]: 0.18 µM (≈ 0.0766 µg/mL)
- MIC [2]: 3.2 µM (≈ 1.36 µg/mL)
- IC50 (Vero): > 125 µM

Compound: O=[N+]([O-])c1cn2c(n1)OC[C@@H](OCc1ccc(-c3ccc4ccccc4c3)cc1)C2
- MIC [1]: 0.045 µM (≈ 0.0181 µg/mL)
- MIC [2]: 0.87 µM (≈ 0.349 µg/mL)
- IC50 (Vero): > 125 µM

Compound: O=Cc1cccc(-c2ccc(CO[C@@H]3COc4nc([N+](=O)[O-])cn4C3)cc2)c1
- MIC [1]: 0.14 µM (≈ 0.0531 µg/mL)
- MIC [2]: 0.57 µM (≈ 0.216 µg/mL)
- IC50 (Vero): > 125 µM

Compound: O=Cc1ccc(-c2ccc(CO[C@@H]3COc4nc([N+](=O)[O-])cn4C3)cc2)cc1
- MIC [1]: 0.2 µM (≈ 0.0759 µg/mL)
- MIC [2]: 1 µM (≈ 0.379 µg/mL)
- IC50 (Vero): > 125 µM

Compound: O=[N+]([O-])c1cn2c(n1)OC[C@@H](OCc1cccc(-c3ccc(OC(F)(F)F)cc3)c1)C2
- MIC [1]: 0.11 µM (≈ 0.0479 µg/mL)
- MIC [2]: 2.2 µM (≈ 0.958 µg/mL)
- IC50 (Vero): > 125 µM

Compound: O=[N+]([O-])c1cn2c(n1)OC[C@@H](OCc1ccc(-c3ccccc3Cl)cc1)C2
- MIC [1]: 0.15 µM (≈ 0.0579 µg/mL)
- MIC [2]: 1.5 µM (≈ 0.579 µg/mL)
- IC50 (Vero): > 125 µM

Compound: O=[N+]([O-])c1cn2c(n1)OC[C@@H](OCc1cccc(-c3cccc(F)c3)c1)C2
- MIC [1]: 0.18 µM (≈ 0.0665 µg/mL)
- MIC [2]: 2.7 µM (≈ 0.997 µg/mL)
- IC50 (Vero): > 125 µM

Compound: O=Cc1ccccc1-c1ccc(CO[C@@H]2COc3nc([N+](=O)[O-])cn3C2)cc1
- MIC [1]: 0.08 µM (≈ 0.0303 µg/mL)
- MIC [2]: 0.78 µM (≈ 0.296 µg/mL)
- IC50 (Vero): > 125 µM

Compound: CSc1ccc(-c2ccc(CO[C@@H]3COc4nc([N+](=O)[O-])cn4C3)cc2)cc1
- MIC [1]: 0.075 µM (≈ 0.0298 µg/mL)
- MIC [2]: 0.95 µM (≈ 0.378 µg/mL)
- IC50 (Vero): > 125 µM

Compound: COc1ccc(-c2cccc(CO[C@@H]3COc4nc([N+](=O)[O-])cn4C3)c2)cc1F
- MIC [1]: 0.19 µM (≈ 0.0759 µg/mL)
- MIC [2]: 2.2 µM (≈ 0.879 µg/mL)
- IC50 (Vero): > 125 µM

Compound: O=[N+]([O-])c1cn2c(n1)OC[C@@H](OCc1ccc(-c3cccc(-c4ccccc4)c3)cc1)C2
- MIC [1]: 0.31 µM (≈ 0.133 µg/mL)
- MIC [2]: 0.88 µM (≈ 0.376 µg/mL)
- IC50 (Vero): > 125 µM

Compound: CC(=O)c1ccc(-c2cccc(CO[C@@H]3COc4nc([N+](=O)[O-])cn4C3)c2)cc1
- MIC [1]: 0.3 µM (≈ 0.118 µg/mL)
- MIC [2]: 1.9 µM (≈ 0.747 µg/mL)
- IC50 (Vero): > 125 µM

Compound: COc1c(F)cc(-c2ccc(CO[C@@H]3COc4nc([N+](=O)[O-])cn4C3)cc2)cc1F
- MIC [1]: 0.045 µM (≈ 0.0188 µg/mL)
- MIC [2]: 1.3 µM (≈ 0.543 µg/mL)
- IC50 (Vero): > 125 µM

Compound: COc1cc(C)c(-c2ccc(CO[C@@H]3COc4nc([N+](=O)[O-])cn4C3)cc2)c(C)c1
- MIC [1]: 0.58 µM (≈ 0.237 µg/mL)
- MIC [2]: 0.94 µM (≈ 0.385 µg/mL)
- IC50 (Vero): > 125 µM

Compound: CSc1ccc(-c2cccc(CO[C@@H]3COc4nc([N+](=O)[O-])cn4C3)c2)cc1
- MIC [1]: 0.095 µM (≈ 0.0378 µg/mL)
- MIC [2]: 0.93 µM (≈ 0.37 µg/mL)
- IC50 (Vero): > 125 µM

Compound: CC(C)(C)c1ccc(-c2ccc(CO[C@@H]3COc4nc([N+](=O)[O-])cn4C3)cc2)cc1
- MIC [1]: 0.095 µM (≈ 0.0387 µg/mL)
- MIC [2]: > 32 µM
- IC50 (Vero): > 125 µM
